In ChEMBL document CHEMBL1671684, “In vitro resistance profile of the hepatitis C virus NS3/4A protease inhibitor TMC435” (Antimicrob Agents Chemother, 2010):

Columns and labels:
Hepatitis C virus [1] = assay: Antiviral activity against Hepatitis C virus subtype 1b expressing NS3 F43V mutant infected in HuH7 cells after 48 hrs by luciferase reporter assay; format: functional, organism-based, Hepacivirus hominis; settings: genotype 1b, Huh-7, 48 h
How it was run: (§1)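 Genotype 1b con1 subgenomic bicistronic replicon (clone ET) with luciferase reporter and adaptive mutations E1202G, T1280I, K1846T, carrying site-directed NS3 single or double mutations. 10 μg wild-type or mutant replicon RNA electroporated into Huh7-lunet cells, seeded 4,000 cells/well over a nine-point inhibitor dilution series, 48 h at 37°C, 5% CO2, then luminescence read. EC50 taken as median of individual experiments; fold change relative to parental replicon EC50.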

Hepatitis C virus [2] = assay: Antiviral activity against Hepatitis C virus subtype 1b expressing NS3 Q80K mutant infected in HuH7 cells after 48 hrs by luciferase reporter assay; format: functional, organism-based, Hepacivirus hominis; settings: genotype 1b, Huh-7, 48 h; how it was run: as §1
Hepatitis C virus [3] = assay: Ratio of EC50 for Hepatitis C virus subtype 1b expressing NS3 R155K mutant to EC50 for Hepatitis C virus subtype 1b expressing WT NS3 infected in HuH7 cells after 48 hrs by luciferase reporter assay; format: functional, Hepacivirus hominis, genotype 1b, Huh-7
How it was run: (§2)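 Transient replicon assay: site-directed single or multiple NS3 mutations engineered into genotype 1b (con1, clone ET) subgenomic bicistronic replicon with luciferase reporter and adaptive mutations E1202G, T1280I, K1846T. Huh7-lunet cells electroporated with 10 μg wild-type or mutant replicon RNA, seeded 4,000 cells/well with nine-point inhibitor dilution; 48 h, 37°C, 5% CO2; luminescence read-out. EC50 as median of individual experiments; fold change versus parental replicon EC50.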

Hepatitis C virus [4] = assay: Ratio of EC50 for Hepatitis C virus subtype 1b expressing NS3 D168A mutant to EC50 for Hepatitis C virus subtype 1b expressing WT NS3 infected in HuH7 cells after 48 hrs by luciferase reporter assay; format: functional, Hepacivirus hominis, genotype 1b, Huh-7; how it was run: as §1
Hepatitis C virus [5] = assay: Antiviral activity against Hepatitis C virus subtype 1b expressing NS3 R155I mutant infected in HuH7 cells after 48 hrs by luciferase reporter assay; format: functional, organism-based, Hepacivirus hominis; settings: genotype 1b, Huh-7, 48 h; how it was run: as §1
Hepatitis C virus [6] = assay: Antiviral activity against Hepatitis C virus subtype 1b expressing NS3 Q80G mutant infected in HuH7 cells after 48 hrs by luciferase reporter assay; format: functional, organism-based, Hepacivirus hominis; settings: genotype 1b, Huh-7, 48 h; how it was run: as §1
Hepatitis C virus [7] = assay: Antiviral activity against Hepatitis C virus subtype 1b expressing NS3 D168E mutant infected in HuH7 cells after 48 hrs by luciferase reporter assay; format: functional, organism-based, Hepacivirus hominis; settings: genotype 1b, Huh-7, 48 h; how it was run: as §1
Hepatitis C virus [8] = assay: Antiviral activity against Hepatitis C virus subtype 1b expressing NS3 D168A mutant infected in HuH7 cells after 48 hrs by luciferase reporter assay; format: functional, organism-based, Hepacivirus hominis; settings: genotype 1b, Huh-7, 48 h; how it was run: as §1
Hepatitis C virus [9] = assay: Ratio of EC50 for Hepatitis C virus subtype 1b expressing NS3 F43S mutant to EC50 for Hepatitis C virus subtype 1b expressing WT NS3 infected in HuH7 cells after 48 hrs by luciferase reporter assay; format: functional, Hepacivirus hominis, genotype 1b, Huh-7; how it was run: as §2
Hepatitis C virus [10] = assay: Antiviral activity against Hepatitis C virus subtype 1b expressing NS3 Q80R and D168A mutant infected in HuH7 cells after 48 hrs by luciferase reporter assay; format: functional, organism-based, Hepacivirus hominis; settings: genotype 1b, Huh-7, 48 h; how it was run: as §1
Hepatitis C virus [11] = assay: Antiviral activity against Hepatitis C virus subtype 1b expressing NS3 A156S mutant infected in HuH7 cells after 48 hrs by luciferase reporter assay; format: functional, organism-based, Hepacivirus hominis; settings: genotype 1b, Huh-7, 48 h; how it was run: as §1
Hepatitis C virus [12] = assay: Ratio of EC50 for Hepatitis C virus subtype 1b expressing NS3 Q80G mutant to EC50 for Hepatitis C virus subtype 1b expressing WT NS3 infected in HuH7 cells after 48 hrs by luciferase reporter assay; format: functional, Hepacivirus hominis, genotype 1b, Huh-7; how it was run: as §2
Hepatitis C virus [13] = assay: Antiviral activity against Hepatitis C virus subtype 1b expressing NS3 Q80H mutant infected in HuH7 cells after 48 hrs by luciferase reporter assay; format: functional, organism-based, Hepacivirus hominis; settings: genotype 1b, Huh-7, 48 h; how it was run: as §1
Hepatitis C virus [14] = assay: Ratio of EC50 for Hepatitis C virus subtype 1b expressing NS3 Q80K mutant to EC50 for Hepatitis C virus subtype 1b expressing WT NS3 infected in HuH7 cells after 48 hrs by luciferase reporter assay; format: functional, Hepacivirus hominis, genotype 1b, Huh-7; how it was run: as §2
Hepatitis C virus [15] = assay: Antiviral activity against Hepatitis C virus subtype 1b expressing NS3 R155T mutant infected in HuH7 cells after 48 hrs by luciferase reporter assay; format: functional, organism-based, Hepacivirus hominis; settings: genotype 1b, Huh-7, 48 h; how it was run: as §1
Hepatitis C virus [16] = assay: Ratio of EC50 for Hepatitis C virus subtype 1b expressing NS3 Q80R and R155K mutant to EC50 for Hepatitis C virus subtype 1b expressing WT NS3 infected in HuH7 cells after 48 hrs by luciferase reporter assay; format: functional, Hepacivirus hominis, genotype 1b, Huh-7; how it was run: as §2
Hepatitis C virus [17] = assay: Antiviral activity against Hepatitis C virus subtype 1b expressing NS3 F43S mutant infected in HuH7 cells after 48 hrs by luciferase reporter assay; format: functional, organism-based, Hepacivirus hominis; settings: genotype 1b, Huh-7, 48 h; how it was run: as §1
Hepatitis C virus [18] = assay: Antiviral activity against Hepatitis C virus subtype 1b expressing NS3 D168G mutant infected in HuH7 cells after 48 hrs by luciferase reporter assay; format: functional, organism-based, Hepacivirus hominis; settings: genotype 1b, Huh-7, 48 h; how it was run: as §1
Hepatitis C virus [19] = assay: Ratio of EC50 for Hepatitis C virus subtype 1b expressing NS3 D168V mutant to EC50 for Hepatitis C virus subtype 1b expressing WT NS3 infected in HuH7 cells after 48 hrs by luciferase reporter assay; format: functional, Hepacivirus hominis, genotype 1b, Huh-7; how it was run: as §2
Hepatitis C virus [20] = assay: Antiviral activity against Hepatitis C virus subtype 1b expressing NS3 V36M mutant infected in HuH7 cells after 48 hrs by luciferase reporter assay; format: functional, organism-based, Hepacivirus hominis; settings: genotype 1b, Huh-7, 48 h; how it was run: as §1
Hepatitis C virus [21] = assay: Ratio of EC50 for Hepatitis C virus subtype 1b expressing NS3 F43S and Q80R mutant to EC50 for Hepatitis C virus subtype 1b expressing WT NS3 infected in HuH7 cells after 48 hrs by luciferase reporter assay; format: functional, Hepacivirus hominis, genotype 1b, Huh-7; how it was run: as §2
Hepatitis C virus [22] = assay: Antiviral activity against Hepatitis C virus subtype 1b expressing NS3 R155K mutant infected in HuH7 cells after 48 hrs by luciferase reporter assay; format: functional, organism-based, Hepacivirus hominis; settings: genotype 1b, Huh-7, 48 h; how it was run: as §1
Hepatitis C virus [23] = assay: Ratio of EC50 for Hepatitis C virus subtype 1b expressing NS3 V36 M mutant to EC50 for Hepatitis C virus subtype 1b expressing WT NS3 infected in HuH7 cells after 48 hrs by luciferase reporter assay; format: functional, Hepacivirus hominis, genotype 1b, Huh-7; how it was run: as §2
Hepatitis C virus [24] = assay: Antiviral activity against Hepatitis C virus subtype 1b expressing NS3 Q80R and R155K mutant infected in HuH7 cells after 48 hrs by luciferase reporter assay; format: functional, organism-based, Hepacivirus hominis; settings: genotype 1b, Huh-7, 48 h; how it was run: as §1
Hepatitis C virus [25] = assay: Ratio of EC50 for Hepatitis C virus subtype 1b expressing NS3 Q80L mutant to EC50 for Hepatitis C virus subtype 1b expressing WT NS3 infected in HuH7 cells after 48 hrs by luciferase reporter assay; format: functional, Hepacivirus hominis, genotype 1b, Huh-7; how it was run: as §2
Hepatitis C virus [26] = assay: Ratio of EC50 for Hepatitis C virus subtype 1b expressing NS3 R155M mutant to EC50 for Hepatitis C virus subtype 1b expressing WT NS3 infected in HuH7 cells after 48 hrs by luciferase reporter assay; format: functional, Hepacivirus hominis, genotype 1b, Huh-7; how it was run: as §2
Hepatitis C virus [27] = assay: Antiviral activity against Hepatitis C virus subtype 1b expressing NS3 Q80R mutant infected in HuH7 cells after 48 hrs by luciferase reporter assay; format: functional, organism-based, Hepacivirus hominis; settings: genotype 1b, Huh-7, 48 h; how it was run: as §1
Hepatitis C virus [28] = assay: Ratio of EC50 for Hepatitis C virus subtype 1b expressing NS3 D168H mutant to EC50 for Hepatitis C virus subtype 1b expressing WT NS3 infected in HuH7 cells after 48 hrs by luciferase reporter assay; format: functional, Hepacivirus hominis, genotype 1b, Huh-7; how it was run: as §2
Hepatitis C virus [29] = assay: Ratio of EC50 for Hepatitis C virus subtype 1b expressing NS3 D168N mutant to EC50 for Hepatitis C virus subtype 1b expressing WT NS3 infected in HuH7 cells after 48 hrs by luciferase reporter assay; format: functional, Hepacivirus hominis, genotype 1b, Huh-7; how it was run: as §2
Hepatitis C virus [30] = assay: Ratio of EC50 for Hepatitis C virus subtype 1b expressing NS3 T54A mutant to EC50 for Hepatitis C virus subtype 1b expressing WT NS3 infected in HuH7 cells after 48 hrs by luciferase reporter assay; format: functional, Hepacivirus hominis, genotype 1b, Huh-7; how it was run: as §2
Hepatitis C virus [31] = assay: Antiviral activity against Hepatitis C virus subtype 1b expressing NS3 D168H mutant infected in HuH7 cells after 48 hrs by luciferase reporter assay; format: functional, organism-based, Hepacivirus hominis; settings: genotype 1b, Huh-7, 48 h; how it was run: as §1
Hepatitis C virus [32] = assay: Antiviral activity against Hepatitis C virus subtype 1b expressing NS3 A156V mutant infected in HuH7 cells after 48 hrs by luciferase reporter assay; format: functional, organism-based, Hepacivirus hominis; settings: genotype 1b, Huh-7, 48 h; how it was run: as §1

| SMILES | EC50 (Hepatitis C virus [1]) | EC50 (Hepatitis C virus [2]) | Ratio EC50 (Hepatitis C virus [3]) | Ratio EC50 (Hepatitis C virus [4]) | EC50 (Hepatitis C virus [5]) | EC50 (Hepatitis C virus [6]) | EC50 (Hepatitis C virus [7]) | EC50 (Hepatitis C virus [8]) | Ratio EC50 (Hepatitis C virus [9]) | EC50 (Hepatitis C virus [10]) | EC50 (Hepatitis C virus [11]) | Ratio EC50 (Hepatitis C virus [12]) | EC50 (Hepatitis C virus [13]) | Ratio EC50 (Hepatitis C virus [14]) | EC50 (Hepatitis C virus [15]) | Ratio EC50 (Hepatitis C virus [16]) | EC50 (Hepatitis C virus [17]) | EC50 (Hepatitis C virus [18]) | Ratio EC50 (Hepatitis C virus [19]) | EC50 (Hepatitis C virus [20]) | other results |
| --- | --- | --- | --- | --- | --- | --- | --- | --- | --- | --- | --- | --- | --- | --- | --- | --- | --- | --- | --- | --- | --- |
| CC(C)(C)NC(=O)N[C@H](C(=O)N1C[C@H]2[C@@H]([C@H]1C(=O)NC(CC1CCC1)C(=O)C(N)=O)C2(C)C)C(C)(C)C (some centres undefined) [BOCEPREVIR] | 527 nM | 94 nM | 4.7 | 0.7 | 5340 nM | 127 nM | 69 nM | 100 nM | 5.2 | 113 nM | 525 nM | 1.2 | 78 nM | 0.8 | 5460 nM | 2.7 | 333 nM | 63 nM | 0.5 | 217 nM | Ratio EC50 (Hepatitis C virus [21]): 7.4; EC50 (Hepatitis C virus [22]): 743 nM; Ratio EC50 (Hepatitis C virus [23]): 1.8; EC50 (Hepatitis C virus [24]): 680 nM; Ratio EC50 (Hepatitis C virus [25]): 0.9; Ratio EC50 (Hepatitis C virus [26]): 5.7; EC50 (Hepatitis C virus [27]): 85 nM; Ratio EC50 (Hepatitis C virus [28]): 0.7; Ratio EC50 (Hepatitis C virus [29]): 1.9; Ratio EC50 (Hepatitis C virus [30]): 2.1; EC50 (Hepatitis C virus [31]): 73 nM; EC50 (Hepatitis C virus [32]): 9670 nM |
| COc1ccc2c(O[C@@H]3C[C@H]4C(=O)N[C@]5(C(=O)O)C[C@H]5/C=C\CCCCC[C@H](NC(=O)OC5CCCC5)C(=O)N4C3)cc(-c3csc(NC(C)C)n3)nc2c1 [CILUPREVIR] | 0.4 nM | 1 nM | 496 | 339 | 29 nM | 3 nM | 40 nM | 304 nM | 0.9 | 1040 nM | 1.7 nM | 4.9 | 1.2 nM | 0.9 | 685 nM | 772 | 1 nM | 35 nM | 3213 | 2.4 nM | Ratio EC50 (Hepatitis C virus [21]): 0.6; EC50 (Hepatitis C virus [22]): 489 nM; Ratio EC50 (Hepatitis C virus [23]): 1.2; EC50 (Hepatitis C virus [24]): 707 nM; Ratio EC50 (Hepatitis C virus [25]): 1.2; Ratio EC50 (Hepatitis C virus [26]): 68; EC50 (Hepatitis C virus [27]): 1.4 nM; Ratio EC50 (Hepatitis C virus [28]): 263; Ratio EC50 (Hepatitis C virus [29]): 12; Ratio EC50 (Hepatitis C virus [30]): 0.6; EC50 (Hepatitis C virus [31]): 215 nM; EC50 (Hepatitis C virus [32]): 1520 nM |
